“Also recorded” adds a separate entry of the source. Values belong to the molecule of their own block, whether it stands above or below them.
What was measured:
[1] = target: T1, FOXM1 DBD-DNA interaction (Homo sapiens, UniProt Q08050); experiment: EMSA displacement of FOXM1 DBD-DNA interaction; format: binding
T1 sequence (Q08050 222-360): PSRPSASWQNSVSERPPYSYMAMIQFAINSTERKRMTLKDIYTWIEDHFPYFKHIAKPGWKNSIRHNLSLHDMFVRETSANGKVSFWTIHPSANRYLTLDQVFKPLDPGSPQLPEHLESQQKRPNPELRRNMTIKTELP
Outline: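 The DNA-binding domain of human FOXM1c was expressed as a GST fusion in E. coli BL21(DE3), induced with 1 mM IPTG at 18°C overnight. DBD (750 nM final) was preincubated with test compound 1.5 h at RT. FAM-labelled 16-bp consensus dsDNA (15 nM final) was added for 15 min. Samples ran on 6% retardation gels and were imaged by fluorescence.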

[2] = system: MCF-7 breast cancer cells; experiment: 72 h growth inhibition in MCF-7 cells; format: cell-based; details: Homo sapiens, MCF7, 72 h, read-out: GI50 (50% growth inhibition)
Outline: (§1)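 Cell lines came from ECACC. MCF-7 and MDA-MB-231 were grown in DMEM + 10% FBS, and PEO-1 in RPMI + 10% FBS. Cells were exposed to test compound for 72 h. GI50 is the concentration giving 50% growth inhibition.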

[3] = system: FOXM1 target gene transcripts in MCF-7 cells; experiment: RNA-seq differential expression in MCF-7 cells; format: cell-based, human; details: 6 h
Outline: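 MCF-7 cells were treated for 3, 6 or 9 h, in three replicates per time point, against 0 h controls. TruSeq libraries gave 100-nt single-end reads, which were adapter/quality trimmed, aligned to hg19 and counted per gene. Differential expression used the edgeR exact test with library-size (CPM) normalization, and FDR < 0.01 counted as significant.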

[4] = system: FOXM1 occupancy at CCNB1 and CDC25B gene promoters; experiment: FOXM1 ChIP followed by qRT-PCR in MCF-7 cells; format: cell-based, human; details: 6 h treatment
Outline: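 MCF-7 cells at 70% confluence were treated 6 h with test compound or DMSO. Cells were crosslinked with 1% formaldehyde 10 min at RT, quenched with glycine, lysed and sonicated. Immunoprecipitation used 3 μg rabbit polyclonal anti-FOXM1 on protein-A beads overnight, with elution at 65°C for 16 h. SYBR qPCR (40 cycles) amplified CDC25B and CCNB1 promoters. Enrichment was normalized to a cyclin D1 intergenic control region.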

[5] = system: CDC25B expression in MDA-MB-231 cells; experiment: CDC25B expression in MDA-MB-231 cells; format: cell-based, human; details: 3 h treatment
Outline: (§2)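 MDA-MB-231 (DMEM + 10% FBS) or PEO-1 (RPMI + 10% FBS) cells were exposed to test compound for 3 h. CDC25B transcript was measured by qRT-PCR with commercial gene-specific primer sets, with ACTB and YWHAZ primer sets also run.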

[6] = system: MDA-MB-231 ER-negative breast cancer cells; experiment: Cell viability assay, MDA-MB-231 cells; format: cell-based; details: Homo sapiens, MDA-MB-231, 72 h
Outline: as §1

[7] = system: PEO-1 ovarian cancer cells; experiment: Cell viability assay, PEO-1 cells; format: cell-based; details: Homo sapiens, PEO1, 72 h
Outline: as §1

[8] = system: FOXM1 in MCF-7 cells; experiment: Western blot of total lysate and chromatin fraction of treated MCF-7 cells; format: cell-based, human; details: 6 h, 20 μM
Outline: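 MCF-7 cells were treated 6 h with test compound or DMSO. Whole-cell RIPA lysates and isolated chromatin pellets (sonicated in Laemmli buffer) ran on 8–16% Tris-glycine gels. Blots were probed overnight at 4°C with anti-FOXM1 (1:1000), actin (1:5000) or histone H3 (1:10000), then with IR-dye secondaries. FOXM1 was quantified relative to actin (lysate) or H3 (chromatin).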

[9] = system: genes with FOXM1 promoter occupancy (ENCODE ChIP-seq, MCF-7); format: cell-based, human; details: ENCODE ChIP-seq datasets
Outline: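 Differentially expressed genes at 3 h were defined as FDR < 0.01 and logFC > 0.3 […]. ENCODE FOX-family ChIP-seq peaks (MACS) shared by both duplicates were mapped to promoters (−2000 to +100 bp of TSS). Proportions were compared by chi-squared test. Temporal clusters came from fuzzy c-means (9 clusters, fuzzification 1.35) on 1552 genes with abs(logFC) > 0.75.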

[10] = system: CDC25B expression in PEO-1 cells; experiment: CDC25B expression in PEO-1 cells; format: cell-based, human; details: 3 h treatment
Outline: as §2

[11] = system: 20S proteasome; experiment: 20S proteasome activity assay; format: biochemical; details: 10 μM inhibitor, 37°C, 90 m
Outline: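 Recombinant 20S proteasome with an AMC-linked peptide substrate that fluoresces on cleavage. Substrate dilution of 1:200 was chosen from an AMC standard curve. Test compound at 10 μM or DMSO control was mixed with enzyme and substrate and incubated 90 min at 37°C. Fluorescence was read at 380/460 nm and normalized to DMSO, with MG-132 as reference inhibitor.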

[12] = target: T2, FOXM1 DBD (GST fusion) (Homo sapiens, UniProt Q08050 222-360); experiment: competition
T2 sequence: T1 sequence (Q08050 222-360)

[13] = target: T2, FOXM1 DBD (GST fusion); experiment: EMSA
[14] = target: T2, FOXM1 DBD (GST fusion); experiment: fluorescence polarization
[15] = target: T3, FOXM1 full length (FOXM1c, GST fusion) (Homo sapiens, UniProt Q08050 1-763); experiment: fluorescence polarization
T3 sequence: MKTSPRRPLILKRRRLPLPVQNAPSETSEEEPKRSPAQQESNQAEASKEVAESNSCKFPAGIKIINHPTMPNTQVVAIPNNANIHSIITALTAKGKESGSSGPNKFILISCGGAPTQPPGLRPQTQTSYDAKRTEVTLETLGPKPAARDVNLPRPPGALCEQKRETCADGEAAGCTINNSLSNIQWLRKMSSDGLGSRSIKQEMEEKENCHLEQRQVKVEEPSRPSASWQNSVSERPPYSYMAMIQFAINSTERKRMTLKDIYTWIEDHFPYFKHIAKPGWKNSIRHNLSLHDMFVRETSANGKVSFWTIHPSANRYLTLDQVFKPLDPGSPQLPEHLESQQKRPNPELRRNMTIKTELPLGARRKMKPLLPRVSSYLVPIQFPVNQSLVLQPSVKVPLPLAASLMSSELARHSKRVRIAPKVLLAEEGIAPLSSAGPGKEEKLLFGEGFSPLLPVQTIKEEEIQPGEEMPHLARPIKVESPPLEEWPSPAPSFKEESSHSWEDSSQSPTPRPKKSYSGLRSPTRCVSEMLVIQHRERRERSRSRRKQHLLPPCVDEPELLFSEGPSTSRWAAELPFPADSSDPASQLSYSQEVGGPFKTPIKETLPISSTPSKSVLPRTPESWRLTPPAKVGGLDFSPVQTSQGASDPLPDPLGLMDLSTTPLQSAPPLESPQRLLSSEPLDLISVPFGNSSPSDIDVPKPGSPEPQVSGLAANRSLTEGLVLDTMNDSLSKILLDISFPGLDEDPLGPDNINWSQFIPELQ

[16] = target: T2, FOXM1 DBD (GST fusion); experiment: fluorescence polarization; remark: listed apart in the source

IC50 [1]: 45 ± 16.4 µM
GI50 [2]: 2.7 µM
Molecule: C=C(NC(=O)C(=C)NC(=O)c1csc(C2=N[C@@H]3c4csc(n4)[C@H]4NC(=O)c5csc(n5)[C@H]([C@](C)(O)[C@@H](C)O)NC(=O)[C@H]5CSC(=N5)/C(=C/C)NC(=O)[C@H]([C@@H](C)O)NC(=O)c5csc(n5)[C@]3(CC2)NC(=O)[C@H](C)NC(=O)C(=C)NC(=O)[C@H](C)NC(=O)[C@H]([C@@H](C)CC)N[C@@H]2C=Cc3c([C@H](C)O)cc(nc3[C@H]2O)C(=O)O[C@@H]4C)n1)C(N)=O [thiostrepton, reference compound]

IC50 [1]: 22.5 ± 12.3 µM
GI50 [6]: 21.8 µM
GI50 [7]: 18.1 µM
enrichment of differentially expressed genes for promoter occupancy of other FOX transcription factors (FOXA1, FOXA2, FOXP2) [9]: did not show enrichment
GI50 [2]: 18 ± 3 µM
Molecule: Nc1c(C(=O)Nc2ccc(F)cc2)sc2nc(-c3cccs3)cc(C(F)(F)F)c12 [FDI-6, 3-amino-N-(4-fluorophenyl)-6-(thiophen-2-yl)-4-(trifluoromethyl)thieno[2,3-b]pyridine-2-carboxamide]
AURKA transcript change [3]: −0.83 log2 fold change
CCNA2 transcript change [3]: −0.65 log2 fold change
CCNB1 transcript change [3]: −0.86 log2 fold change
CDKN3 transcript change [3]: −0.739 log2 fold change
CENPA transcript change [3]: −0.61 log2 fold change
KIF20A transcript change [3]: −1.22 log2 fold change
NEK2 transcript change [3]: −0.86 log2 fold change
PLK1 transcript change [3]: −0.92 log2 fold change
change in FOXM1 occupancy at CCNB1 gene promoter [4]: −0.68 log2 fold
change in FOXM1 occupancy at CDC25B gene promoter [4]: −0.64 log2 fold
CDC25B expression [5]: down-regulates
decrease of chromatin bound FOXM1 ([8]; MCF-7 cells, normalized to Histone H3): ~50%
overall amount of FOXM1 protein ([8]; MCF-7 total lysate, normalized to Actin): unaffected
CDC25B expression [10]: down-regulates
inhibition of the 20S proteasome [11]: did not inhibit; also recorded: inactive

B1: unlabeled FOXM1 consensus DNA, 16 bp (dsDNA)
DNA 1: AAACAAACAAACAATC
DNA 2: GATTGTTTGTTTGTTT
IC50 [12]: 57 ± 5 nM

B2: FOXM1 consensus DNA probe, 16 bp (dsDNA)
DNA 1: AAACAAACAAACAATC
DNA 2: GATTGTTTGTTTGTTT
Kd [13]: 301 ± 21 nM
Kd [14]: 224 ± 30 nM
Kd [15]: 300 ± 64 nM
Kd [16]: 158 nM
